Laboratory results as given in publication PMC7797712 (Medicinal Chemistry Research, 2021).

What was measured:
HBV core protein = HBV core protein (Hepatitis B virus genotype D subtype ayw, UniProt P03146); assay: Western blot assay of HBV core protein dephosphorylation in AML12HBV_DE11 cells; type: cell-based; settings: 30 h, ENAN-34017 2 µM, Bay 41-4109 2 µM, entecavir 1 µM
Method in brief: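 Controls: cells kept with tetracycline, or tetracycline-free and mock treated. Test cells tetracycline-free, treated 30 h, then lysed in LDS loading buffer and boiled 100 °C for 20 min. Run on 12% Bis-Tris gel in MOPS buffer, transferred to PVDF. Hyper-phosphorylated and dephosphorylated/hypophosphorylated core protein detected by western blot; β-actin loading control.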

[1] = system: cytoplasmic HBV-DNA replication in AML12HBV10 cells; assay: Antiviral assay in AML12HBV10 cells; type: cell-based, hepatitis B virus
Method in brief: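 AML12-derived mouse hepatocyte line carrying a tetracycline-inducible, envelope-deficient HBV genome; seeded at 2 × 10^4 cells/well in tetracycline-free medium. Next day, mock or twofold serial dilution (10 to 0.08 µM) for 48 h. Cells lysed in Tris-HCl pH 7.5/EDTA/NaCl/1% NP-40. Half the lysate NaOH-denatured, neutralised, dot-blotted and hybridised with 32P-labelled HBV minus-strand riboprobe. Phosphorimager quantification; EC50 = concentration reducing HBV DNA by 50%.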

AML12HBV10 cells = assay: Cytotoxicity assay in AML12HBV10 cells; type: cell-based, mouse
Method in brief: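 Cells treated in tetracycline-free medium, as in the antiviral assay, with twofold serial dilution from 50 to 1.56 µM for 48 h. Viability checked by microscopy and measured by MTT. CC50 = concentration reducing viability by 50%.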

[2] = system: HBV replication in HepDES19 cells; assay: Antiviral assay in HepDES19 cells; type: cell-based; settings: Hepatitis B virus, HepDES19, read-out: EC50, inhibition of HBV-DNA replication
Method in brief: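 HepG2-derived line with a tetracycline-inducible, envelope-deficient HBV genome; seeded in 24-well plates and kept tetracycline-free for 2 days. Then mock or twofold serial dilution for a further 4 days. Cytoplasmic HBV core DNA extracted and measured by qPCR. EC50 from regression on biologically triplicate experiments, two independent experiments.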

HBV core protein, sequence (P03146 whole entry): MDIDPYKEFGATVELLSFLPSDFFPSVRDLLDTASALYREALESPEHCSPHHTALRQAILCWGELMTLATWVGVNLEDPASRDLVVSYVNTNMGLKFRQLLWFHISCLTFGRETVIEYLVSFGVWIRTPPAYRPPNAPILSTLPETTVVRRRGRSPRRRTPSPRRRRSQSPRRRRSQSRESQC

## O=C1CCN(C(=O)Nc2ccc(F)c(Cl)c2)CN1Cc1ccc(F)cc1F [Compound 27, N-(3-chloro-4-fluorophenyl)-3-(2,4-difluorobenzyl)-4-oxotetrahydropyrimidine-1(2H)-carboxamide]
HBV core protein
  Effect on Cp dephosphorylation: inhibited Cp dephosphorylation
[1]; AML12HBV10 cells, 48 h treatment, dot-blot hybridization
  EC50 (50% inhibitory concentration of cytoplasmic HBV-DNA replication): submicromolar
[1]; AML12HBV10 cells, EC50 ratio
  Potency increase relative to 21: fourfold potency increase
[1]; Hepatitis B virus, AML12HBV10, 48 h, read-out: EC50 (50% inhibitory concentration of cytoplasmic HBV-DNA replication)
  EC50: 0.52 µM
AML12HBV10 cells
  Cytotoxicity at 50 μM: no cytotoxicity
[2]
  EC50: 0.84 µM
